Data on 38 compounds can be found in ChEMBL document CHEMBL1121957, “Imidodisulfamides. 2. Substituted 1,2,3,4-tetrahydroisoquinolinylsulfonic imides as antagonists of slow-reacting substance of anaphylaxis” (1982).

Common to all, as to assay type: functional
Assay [1] is filed under the species Cavia porcellus. Briefly: Percent inhibition of SRS-A induced contraction minus percent inhibition of 25 mM KCl induced contractions at a conc of 5(uM). In outline: (§1)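 Ileum segments (proximal to Peyer's patch) from male Hartley guinea pigs (400–600 g) were held in modified Tyrode's at 37.5 °C under 95% O2-5% CO2, with isometric recording. Partially purified guinea pig SRS-A or 25 mM KCl was dosed for 60–80% maximal contraction, then reapplied after 15 min compound exposure with five bath changes. Value is percent inhibition versus vehicle controls (3 vs 3 tissues), SRS-A minus KCl.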

For assay [2], the species on record is Cavia porcellus. Briefly: Percent inhibition of SRS-A induced contraction minus percent inhibition of 25 mM KCl induced contractions at a conc of 5(uM); Not statistically significant. The method in brief:
as §1

For assay [3], the species on record is Cavia porcellus. Nature of the assay: Percent inhibition of SRS-A induced contraction minus percent inhibition of 25 mM KCl induced contractions at a conc of 50(uM). In outline: as §1
The species entered for assay [4] is Cavia porcellus. Nature of the assay: Percent inhibition of SRS-A induced contraction minus percent inhibition of 25 mM KCl induced contractions at a conc of 50(uM); Not statistically significant. In outline:
as §1

Assay [5] is filed under the species Cavia porcellus. Nature of the assay: Percent inhibition of SRS-A induced contraction minus percent inhibition of 25 mM KCl induced contractions at a conc of 5(uM); Percent enhancement of tissue contraction compared to control. The method in brief:
as §1

In general, Inhibition refers to the relative decrease from the control value, in per cent.

For the compound `CSc1ccc2c(c1Cl)CN(S(=O)(=O)NS(=O)(=O)N1CCc3ccc(SC)c(Cl)c3C1)CC2`, the Inhibition in assay [1] is 25%. Same read-out and setting: under `O=S(=O)(NS(=O)(=O)N1CCc2c(Cl)c(Cl)c(Cl)c(Cl)c2C1)N1CCc2c(Cl)c(Cl)c(Cl)c(Cl)c2C1` stands 14%. As for `O=S(=O)(NS(=O)(=O)N1CCc2c(Cl)cccc2C1)N1CCc2c(Cl)cccc2C1`, the Inhibition in assay [2] worked out at 8%. Regarding `O=S(=O)(NS(=O)(=O)N1CCc2c(Br)cccc2C1)N1CCc2c(Br)cccc2C1`, the Inhibition in assay [1] turned out to be 29%.

Consider `O=S(=O)(NS(=O)(=O)N1CCc2c(Br)ccc(Br)c2C1)N1CCc2c(Br)ccc(Br)c2C1`, for which the Inhibition in assay [1] stood at 50%. Same read-out and setting: the result for `COc1ccc(OC)c2c1CCN(S(=O)(=O)NS(=O)(=O)N1CCc3c(OC)ccc(OC)c3C1)C2` reads 12%. `O=S(=O)(NS(=O)(=O)N1CCc2cc(Cl)ccc2C1)N1CCc2cc(Cl)ccc2C1`: the Inhibition in assay [1] and in assay [3] was 1% throughout.

Turning to `O=S(=O)(NS(=O)(=O)N1CCc2ccccc2CC1)N1CCc2ccccc2CC1`, in assay [3], the Inhibition came to 14%. As for `O=S(=O)(NS(=O)(=O)N1CCc2ccc(C(F)(F)F)c(C(F)(F)F)c2C1)N1CCc2ccc(C(F)(F)F)c(C(F)(F)F)c2C1`, in assay [1], the Inhibition is given as 27%. Consider `O=S(=O)(NC1Cc2ccccc2C1)NS(=O)(=O)NC1Cc2ccccc2C1`, for which the Inhibition in assay [3] stood at 11%. For `O=S(=O)(NS(=O)(=O)N1CCc2ccccc2C1)N1CCc2ccccc2C1`, the Inhibition in assay [4] worked out at 10%.

As for `O=S(=O)(NC1CC1c1ccc(Cl)c(Cl)c1)NS(=O)(=O)NC1CC1c1ccc(Cl)c(Cl)c1` (centres undefined), the Inhibition in assay [1] was 42%. For `CC1c2c(ccc(Cl)c2Cl)CCN1S(=O)(=O)NS(=O)(=O)N1CCc2ccc(Cl)c(Cl)c2C1C` (centres undefined), the Inhibition in assay [1] was determined as 48%.

In the case of `O=S(=O)(NS(=O)(=O)N1CCc2ccc([S+]([O-])C(Cl)(Cl)Cl)cc2C1)N1CCc2ccc([S+]([O-])C(Cl)(Cl)Cl)cc2C1` (centres undefined), in assay [1], the Inhibition is on record as 28%. With `O=S(=O)(NC1CCCC[C@@H]1c1ccccc1)NS(=O)(=O)NC1CCCC[C@H]1c1ccccc1` (some centres undefined), in assay [3], the Inhibition was 41%. Regarding `O=S(=O)(NC1CC1c1ccccc1)NS(=O)(=O)NC1CC1c1ccccc1` (centres undefined), in assay [1], the Inhibition is reported as 17%. Consider `O=S(=O)(NS(=O)(=O)N1CCc2ccc(Br)cc2C1)N1CCc2ccc(Br)cc2C1`, for which the Inhibition in assay [1] worked out at 26%. Turning to `O=S(=O)(NS(=O)(=O)N1CCc2cc(Cl)c(Cl)c(Cl)c2C1)N1CCc2cc(Cl)c(Cl)c(Cl)c2C1`, the Inhibition in assay [2] came out at 11%. As for `COc1ccc2c(c1OC)CN(S(=O)(=O)NS(=O)(=O)N1CCc3ccc(OC)c(OC)c3C1)CC2`, the Inhibition in assay [5] was 5%. Regarding `O=S(=O)(NS(=O)(=O)N1CCc2ccc(Cl)c(Cl)c2C1c1ccccc1)N1CCc2ccc(Cl)c(Cl)c2C1c1ccccc1` (centres undefined), the Inhibition in assay [1] is 20%. On the same count and under the same terms, the result for `O=S(=O)(NS(=O)(=O)N1CCc2ccc(Cl)c(Cl)c2C1Cc1ccccc1)N1CCc2ccc(Cl)c(Cl)c2C1Cc1ccccc1` (centres undefined) reads 8%. For the compound `CC(=O)c1ccc2c(c1)CN(S(=O)(=O)NS(=O)(=O)N1CCc3ccc(C(C)=O)cc3C1)CC2`, the Inhibition in assay [2] was found to be 4%. Consider `O=S(=O)(NS(=O)(=O)N1CCc2cccc(Cl)c2C1)N1CCc2cccc(Cl)c2C1`, for which the Inhibition in assay [2] was 16%.

As to `CCCCCCC1c2c(ccc(Cl)c2Cl)CCN1S(=O)(=O)NS(=O)(=O)N1CCc2ccc(Cl)c(Cl)c2C1CCCCCC` (centres undefined), in assay [1], the Inhibition is -5%. With `O=S(=O)(NS(=O)(=O)N1CCc2c(cccc2-c2ccccc2)C1)N1CCc2c(cccc2-c2ccccc2)C1`, the Inhibition in assay [1] turned out to be 13%.

Consider `O=S(=O)(NS(=O)(=O)N1CCc2ccc(Cl)c(Cl)c2C1C1CCCC1)N1CCc2ccc(Cl)c(Cl)c2C1C1CCCC1` (centres undefined), for which the Inhibition in assay [1] turned out to be 4%. Still for that read-out and setting: the result for `O=S(=O)(NS(=O)(=O)N1CCc2ccc(Cl)c(SC(F)(F)C(F)F)c2C1)N1CCc2ccc(Cl)c(SC(F)(F)C(F)F)c2C1` reads 22%. Consider `Cc1ccc2c(c1Cl)CN(S(=O)(=O)NS(=O)(=O)N1CCc3ccc(C)c(Cl)c3C1)CC2`, for which the Inhibition in assay [1] was 34%. On the same count and under the same terms, the result for `O=S(=O)(NS(=O)(=O)N1CCc2cc(Cl)c(Cl)cc2C1)N1CCc2cc(Cl)c(Cl)cc2C1` reads 40%. Regarding `O=S(=O)(NS(=O)(=O)N1CCc2ccc(Cl)c(Cl)c2C1)N1CCc2ccc(Cl)c(Cl)c2C1`, in assay [1], the Inhibition was determined as 42%. For `O=S(=O)(NS(=O)(=O)N1CCc2ccccc21)N1CCc2ccccc21`, in assay [3], the Inhibition was -13%. For the compound `COc1ccc2c(c1)CN(S(=O)(=O)NS(=O)(=O)N1CCc3ccc(OC)cc3C1)CC2`, the Inhibition in assay [5] is 6%.

Take `O=S(=O)(NS(=O)(=O)N1CCc2cc(Cl)ccc21)N1CCc2cc(Cl)ccc21`: the Inhibition in assay [1] is on record as 13%. Consider `O=S(=O)(NS(=O)(=O)N1CCc2ccc(Cl)c(Cl)c2C1C1CC1)N1CCc2ccc(Cl)c(Cl)c2C1C1CC1` (centres undefined), for which the Inhibition in assay [1] is 47%. Consider `CC1Cc2ccc(Cl)c(Cl)c2CN1S(=O)(=O)NS(=O)(=O)N1Cc2c(ccc(Cl)c2Cl)CC1C` (centres undefined), for which, in assay [1], the Inhibition is reported as 18%.

As to `COc1ccc2c(c1Cl)CN(S(=O)(=O)NS(=O)(=O)N1CCc3ccc(OC)c(Cl)c3C1)CC2`, in assay [1], the Inhibition turned out to be 20%. Take `O=S(=O)(NS(=O)(=O)N1CCc2c(Br)cc(Br)c(Br)c2C1)N1CCc2c(Br)cc(Br)c(Br)c2C1`: in assay [2], the Inhibition is 7%.

`O=S(=O)(NS(=O)(=O)N1CCc2ccc(Cl)cc2C1)N1CCc2ccc(Cl)cc2C1`: the Inhibition in assay [1] is given as 18%.
